Among the data in ChEMBL document CHEMBL1156123, “A facile synthesis and biological activity of novel tetrahydrobenzo[4',5']thieno[3',2':5,6]pyrido[4,3-d]pyrimidin-4(3H)-ones” (Bioorg Med Chem Lett, 2009) are inhibition and IC50 values, retold here.

As a reminder, the inhibition is how much of the control response was suppressed. A higher inhibition goes with a strong effect. In general, IC50 refers to the concentration that gives 50% inhibition. Low readings indicate greater potency in that assay, high ones weaker potency in that assay.

Bounds are passed on as bounds.

The test system of one experiment is Botrytis cinerea. As to the kind of experiment: Antifungal activity against Botrytis cinerea at 50 mg/L relative to control. The format is functional.
The test system of a further experiment is Fusarium graminearum. As to the kind of experiment: Antifungal activity against Gibberella zeae at 50 mg/L relative to control. Type of experiment: functional.
Experiment [1] deals with Botryosphaeria berengeriana. As to the kind of experiment: Antifungal activity against Botryosphaeria berengeriana at 50 mg/L relative to control. Type of experiment: functional.
A further experiment concerns Bipolaris maydis. In words: Antifungal activity against Bipolaris maydis at 50 mg/L relative to control. Type of experiment: functional.
A further experiment concerns KB. In words: Cytotoxicity against human KB cells after 72 hrs MTT assay. Type of experiment: functional, cell-based. A digest of the protocol:
(§1)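 MTT read-out after 72 h exposure to compound. KB are drug-sensitive human oral carcinoma cells. KBv200 are the vincristine-induced multidrug-resistant derivative overexpressing ABCB1. Values are means of three independent experiments, each run in quadruplicate, with coefficients of variation below 10%.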

The nature of experiment [2]: Cytotoxicity against multi-drug resistant human KBv200 cells after 72 hrs by MTT assay. The settings on record: KBv200, 72 h. The format is functional, cell-based. A digest of the protocol: as §1
The subject of another experiment is Rhizoctonia solani. In words: Antifungal activity against Rhizoctonia solani at 50 mg/L relative to control. Type of experiment: functional.

Regarding `Cc1nc2sc3c(c2c2nc(Oc4cccc(F)c4)n(-c4ccccc4)c(=O)c12)CCCC3`, the inhibition at 50 µg/mL in the experiment with Botrytis cinerea was determined as 98%; in the experiment on Fusarium graminearum, 58%; in experiment [1], 78%; in the experiment with Bipolaris maydis, 90%; in the experiment with Rhizoctonia solani, 84%. Further, the IC50 (with KB; in experiment [2]) was above 100 µM each time.

With `Cc1nc2sc3c(c2c2nc(Oc4ccccc4)n(-c4ccccc4)c(=O)c12)CCCC3`, the inhibition at 50 µg/mL is 85% with Botrytis cinerea; 15% in the experiment on Fusarium graminearum; 56% in experiment [1]; 76% with Bipolaris maydis; 65% in the experiment on Rhizoctonia solani. Further, the IC50 in the experiment with KB amounted to 54.2 µM; in experiment [2] it was 61.9 µM.

Regarding `CCCNc1nc2c(c(C)nc3sc4c(c32)CCCC4)c(=O)n1-c1ccccc1`, the inhibition at 50 µg/mL came out at 57% in the experiment on Botrytis cinerea; 20% in the experiment with Fusarium graminearum; 29% in experiment [1]; 47% in the experiment with Bipolaris maydis; 24% in the experiment with Rhizoctonia solani. The half-inhibitory concentration (IC50) in the experiment on KB is 17.4 µM; in experiment [2] it was 25.4 µM.

In the case of `Cc1nc2sc3c(c2c2nc(Oc4ccc(Br)cc4)n(-c4ccccc4)c(=O)c12)CCCC3`, the inhibition at 50 µg/mL worked out at 83% in the experiment with Botrytis cinerea; 65% in the experiment with Fusarium graminearum; 83% in experiment [1]; 81% in the experiment on Bipolaris maydis; 68% in the experiment on Rhizoctonia solani. Moreover, the 50% inhibitory concentration (IC50) in the experiment with KB was 68.9 µM; in experiment [2], above 100 µM.

Turning to `CCCCNc1nc2c(c(C)nc3sc4c(c32)CCCC4)c(=O)n1-c1ccccc1`, the inhibition at 50 µg/mL with Botrytis cinerea amounted to 100%; with Fusarium graminearum it was 83%; in experiment [1], 76%; with Bipolaris maydis, 79%; with Rhizoctonia solani, 89%. The half-inhibitory concentration (IC50) was 32 µM in the experiment on KB and 32.8 µM in experiment [2].

With `Cc1nc2sc3c(c2c2nc(Oc4ccc(F)cc4Cl)n(-c4ccccc4)c(=O)c12)CCCC3`, the inhibition at 50 µg/mL in the experiment on Botrytis cinerea turned out to be 88%; in the experiment on Fusarium graminearum it was 54%; in experiment [1], 67%; in the experiment with Bipolaris maydis it was 67%; with Rhizoctonia solani it was 79%. The half-maximal inhibitory concentration (IC50) (with KB; in experiment [2]) was above 100 µM in each case.

Turning to `Cc1ccc(Cl)c(Oc2nc3c(c(C)nc4sc5c(c43)CCCC5)c(=O)n2-c2ccccc2)c1`, the inhibition at 50 µg/mL was 88% in the experiment on Botrytis cinerea; 23% in the experiment with Fusarium graminearum; 50% in experiment [1]; 48% with Bipolaris maydis; 63% in the experiment with Rhizoctonia solani. The IC50 (with KB; in experiment [2]) was above 100 µM throughout.

As to `Cc1nc2sc3c(c2c2nc(Oc4cc(F)cc(F)c4)n(-c4ccccc4)c(=O)c12)CCCC3`, the inhibition at 50 µg/mL with Botrytis cinerea is 83%; in the experiment on Fusarium graminearum, 31%; in experiment [1] it was 61%; in the experiment on Bipolaris maydis, 48%; in the experiment on Rhizoctonia solani it was 74%. Further, the IC50 in the experiment with KB was determined as 52.5 µM; in experiment [2], 39.9 µM.

In the case of `Cc1cc(Oc2nc3c(c(C)nc4sc5c(c43)CCCC5)c(=O)n2-c2ccccc2)ccc1Cl`, the inhibition at 50 µg/mL in the experiment with Botrytis cinerea was 73%; in the experiment on Fusarium graminearum, 31%; in experiment [1] it was 39%; with Bipolaris maydis, 52%; in the experiment on Rhizoctonia solani it was 22%. Also, the IC50 worked out at 84.3 µM in the experiment with KB and 72.2 µM in experiment [2].

As to `Cc1nc2sc3c(c2c2nc(Oc4ccc(F)cc4F)n(-c4ccccc4)c(=O)c12)CCCC3`, the inhibition at 50 µg/mL in the experiment with Botrytis cinerea came to 78%; in the experiment on Fusarium graminearum, 38%; in experiment [1], 50%; with Bipolaris maydis it was 71%; in the experiment with Rhizoctonia solani, 63%. For the same molecule, the IC50 (with KB; in experiment [2]) was above 100 µM in each case.

On to `Cc1ccc(Oc2nc3c(c(C)nc4sc5c(c43)CCCC5)c(=O)n2-c2ccccc2)cc1`, for which the inhibition at 50 µg/mL with Botrytis cinerea came to 80%; with Fusarium graminearum it was 31%; in experiment [1], 56%; with Bipolaris maydis, 76%; with Rhizoctonia solani, 61%. Further, the values for the concentration for half-maximal inhibition (IC50) (with KB; in experiment [2]) were 48.3 µM and 67.3 µM, respectively.

Turning to `COc1cccc(Oc2nc3c(c(C)nc4sc5c(c43)CCCC5)c(=O)n2-c2ccccc2)c1`, the inhibition at 50 µg/mL in the experiment with Botrytis cinerea is 66%; in the experiment on Fusarium graminearum it was 42%; in experiment [1], 67%; in the experiment with Bipolaris maydis, 76%; in the experiment on Rhizoctonia solani, 76%. Moreover, the IC50 (with KB; in experiment [2]) was above 100 µM in each case.

Take `Cc1cccc(Oc2nc3c(c(C)nc4sc5c(c43)CCCC5)c(=O)n2-c2ccccc2)c1`: the inhibition at 50 µg/mL was 99% in the experiment on Botrytis cinerea; 65% in the experiment on Fusarium graminearum; 78% in experiment [1]; 81% with Bipolaris maydis; 91% with Rhizoctonia solani. Also, the IC50 (in the experiment with KB; in experiment [2]) was above 100 µM each time.

Take `Cc1nc2sc3c(c2c2nc(Oc4ccc([N+](=O)[O-])cc4)n(-c4ccccc4)c(=O)c12)CCCC3`: the inhibition at 50 µg/mL in the experiment with Botrytis cinerea stood at 85%; in the experiment on Fusarium graminearum, 46%; in experiment [1], 61%; in the experiment on Bipolaris maydis it was 67%; in the experiment with Rhizoctonia solani, 68%. Also, the half-maximal inhibitory concentration (IC50) (in the experiment on KB; in experiment [2]) was above 100 µM throughout.

In the experiment with KB, `O=c1[nH]cc(F)c(=O)[nH]1` [FLUOROURACIL] registered an IC50 of 12.5 µM.

For the molecule `CC(C)(C)C(=O)C(Oc1ccc(Cl)cc1)n1cncn1` (configuration not stated) [TRIADIMEFON], the inhibition at 50 µg/mL is 78% with Botrytis cinerea, 59% in the experiment on Fusarium graminearum and 91% with Rhizoctonia solani.
